Experimental data gathered from unrelated publications.
Protocols differ between the studies behind these lines.
PIK3CA E545A: Phosphatidylinositol 4,5-bisphosphate 3-kinase catalytic subunit alpha isoform (PIK3CA, Homo sapiens, UniProt P42336, E545A)
PIK3CA H1047L: Phosphatidylinositol 4,5-bisphosphate 3-kinase catalytic subunit alpha isoform (PIK3CA, Homo sapiens, UniProt P42336, H1047L)
PIK3CA: Phosphatidylinositol 4,5-bisphosphate 3-kinase catalytic subunit alpha isoform (PIK3CA, Homo sapiens, UniProt P42336)
PIK3CA C420R: Phosphatidylinositol 4,5-bisphosphate 3-kinase catalytic subunit alpha isoform (PIK3CA, Homo sapiens, UniProt P42336, C420R)
PIK3CA E545K: Phosphatidylinositol 4,5-bisphosphate 3-kinase catalytic subunit alpha isoform (PIK3CA, Homo sapiens, UniProt P42336, E545K)
PIK3CA Q546K: Phosphatidylinositol 4,5-bisphosphate 3-kinase catalytic subunit alpha isoform (PIK3CA, Homo sapiens, UniProt P42336, Q546K)
PIK3CA H1047Y: Phosphatidylinositol 4,5-bisphosphate 3-kinase catalytic subunit alpha isoform (PIK3CA, Homo sapiens, UniProt P42336, H1047Y)
PIK3CA E542K: Phosphatidylinositol 4,5-bisphosphate 3-kinase catalytic subunit alpha isoform (PIK3CA, Homo sapiens, UniProt P42336, E542K)

SMILES	target	assay	conditions	remaining binding
c1cnn2ncc(-c3ccnc(N4CCC45COC5)n3)c2c1	PIK3CA E545A	binding	1 µM	70%
Cc1cnc(Nc2ccc(C(=O)N3CCC(N4CCCC4)CC3)cc2)nc1-c1cc2ccccc2s1	PIK3CA H1047L	binding, competition with immobilised ligand	1 µM	97%
Cc1nc(Cc2cccc(C(F)(F)F)c2)sc1-c1ccc(C(N)=O)nc1	Phosphatidylinositol 4,5-bisphosphate 3-kinase catalytic subunit alpha isoform (PIK3CA, Homo sapiens, UniProt P42336, M1043I)	binding, competition with immobilised ligand	1 µM	15%
CC(C)(C)c1ccc(-c2nc(CBr)nn2-c2cccc(O)c2)cc1	PIK3CA	cell-free assay, competition with immobilised ligand	10 µM	80%
O=C(O)c1cc(-c2ccc(C3CCNCC3)cc2)c2ccc(-c3ccc(C(F)(F)F)cc3)cc2c1	PIK3CA C420R	cell-free assay, competition with immobilised ligand	1 µM	95%
O=C(NCC1CCOCC1)c1n[nH]cc1NC(=O)c1c(F)cccc1F	PIK3CA E545K	binding, competition with immobilised ligand	1 µM	75%
Nc1ncc2c(n1)-c1c([nH]c3ccc(C#CC4CC4)cc13)CCCC2	PIK3CA Q546K	binding, competition with immobilised ligand	1 µM	98%
N[C@@H]1CCN(c2nccc(-c3cnn4ncccc34)n2)C1	PIK3CA E545A	binding	1 µM	100%
O=C(c1ccc(Nc2nccc(-c3cc4ccccc4s3)n2)cc1)N1CCC(N2CCCC2)CC1	PIK3CA Q546K	binding, competition with immobilised ligand	1 µM	100%
CS(=O)(=O)c1cc(C2(NC(=O)c3cncc4c3cnn4-c3ccc(F)cc3)CC2)ccn1	PIK3CA Q546K	cell-free assay, competition with immobilised ligand	1 µM	66%
COc1cnc(Nc2cccc(S(N)(=O)=O)c2)nc1N1CCN(c2ccccc2)C(=O)C1	PIK3CA	binding, competition with immobilised ligand	1 µM	100%
CN(C)c1nccc(-c2cnn3ncccc23)n1	PIK3CA H1047Y	binding	1 µM	90%
CCS(=O)(=O)c1cc2cc(C[C@@](O)(CC(C)(C)c3ccc(F)cc3C(N)=O)C(F)(F)F)[nH]c2cn1	PIK3CA H1047L	cell-free assay, competition with immobilised ligand	1 µM	97%
CN(CCCC(F)(F)F)c1nccc(-c2cnn3ncccc23)n1	PIK3CA H1047L	binding	1 µM	100%
c1cncc(-c2cccc(Nc3nccc(NC4CCCCC4)n3)c2)c1	PIK3CA E545K	binding, competition with immobilised ligand	10 µM	94%
CN1CCN(c2ccc(Nc3nccc(-c4cccc([N+](=O)[O-])c4)n3)cc2C(F)(F)F)CC1	PIK3CA E542K	binding	10 µM	36%
CN([C@@H]1CCc2c(CC(=O)O)c3cc(S(C)(=O)=O)ccc3n2C1)S(=O)(=O)c1ccc(F)cc1	PIK3CA Q546K	cell-free assay, competition with immobilised ligand	1 µM	100%
C[C@@H](c1ccc(-n2cnc3c(N)ncnc32)cc1)N1CCc2nn(C)c(Cc3ccccc3)c2C1=O	PIK3CA E542K	binding, competition with immobilised ligand	0.1 µM	83%
CC1CCCN1c1nccc(-c2cnn3ncccc23)n1 (stereo not drawn)	PIK3CA H1047Y	binding	1 µM	88%
Cc1nc(N2CC[C@@H](O)C2)ncc1-c1cc(C(F)(F)F)cc2[nH]ncc12	PIK3CA C420R	cell-free assay, competition with immobilised ligand	1 µM	82%
C[C@H]1CCN(c2nccc(-c3cnn4ncccc34)n2)C1	PIK3CA	binding	1 µM	80%
O=C(NCCCN1CCOCC1)c1ccc(Nc2nccc(-c3cc4ccccc4s3)n2)cc1	Phosphatidylinositol 4,5-bisphosphate 3-kinase catalytic subunit alpha isoform (PIK3CA, Homo sapiens, UniProt P42336, I800L)	binding, competition with immobilised ligand	1 µM	13%
F[C@@H]1CCN(c2nccc(-c3cnn4ncccc34)n2)C1	PIK3CA H1047Y	binding	1 µM	81%
O=C(Nc1cnc(Oc2ccc(F)cc2)nc1)N1CCc2ncccc2[C@@H]1c1ccc(F)cc1	PIK3CA H1047Y	cell-free assay, competition with immobilised ligand	1 µM	100%
